Values after ≈ are worked out from the molar mass of the structure shown.
Tests used:
Assay type in all cases: functional
Candida albicans [1] = experiment: Antifungal activity against Candida albicans ATCC 10231 assessed as fungal growth inhibition by double dilution method
Procedure, shortened: (§1)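 Broth microdilution after CLSI M27-A3/M38-A2 with minor changes. Single colony grown overnight in YPD at 35 °C, 200 rpm. Compound final range 0.06-31.3 µg/mL; incubated 48 h at 35 °C.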

Candida albicans [2] = experiment: Antifungal activity against Candida albicans ATCC 64124 assessed as fungal growth inhibition by double dilution method
Procedure, shortened: (§2)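 Broth microdilution after CLSI M27-A3/M38-A2 with minor modifications. A single colony was grown overnight in YPD at 35 °C with shaking at 200 rpm. Cells were mixed 1:1 with compound (final 0.06-31.3 µg/mL, from DMSO stocks) and incubated 48 h at 35 °C.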

Candida albicans [3] = experiment: Antifungal activity against itraconazole/fluconazole susceptible Candida albicans ATCC MYA-2876 assessed as fungal growth inhibition by double dilution method; procedure, shortened: as §2
Candida albicans [4] = experiment: Antifungal activity against itraconazole/fluconazole resistant Candida albicans ATCC 90819 assessed as fungal growth inhibition by double dilution method; procedure, shortened: as §2
Candida albicans [5] = experiment: Antifungal activity against itraconazole/fluconazole susceptible Candida albicans ATCC MYA-2310 assessed as fungal growth inhibition by double dilution method; procedure, shortened: as §2
Candida albicans [6] = experiment: Antifungal activity against itraconazole/fluconazole resistant Candida albicans ATCC MYA-1237 assessed as fungal growth inhibition by double dilution method; procedure, shortened: as §2
Candida albicans [7] = experiment: Antifungal activity against itraconazole/fluconazole resistant Candida albicans ATCC MYA-1003 assessed as fungal growth inhibition by double dilution method; procedure, shortened: as §2
Nakaseomyces glabratus [8] = experiment: Antifungal activity against Candida glabrata ATCC 2001 assessed as fungal growth inhibition by double dilution method; procedure, shortened: as §1
Pichia kudriavzevii [9] = experiment: Antifungal activity against Pichia kudriavzevii ATCC 6258 assessed as fungal growth inhibition by double dilution method; procedure, shortened: as §1
Nakaseomyces glabratus [10] = experiment: Antifungal activity against Candida glabrata ATCC 22019 assessed as fungal growth inhibition by double dilution method; procedure, shortened: as §1
[Candida] auris [11] = Antifungal activity against Candida auris AR Bank # 0384 assessed as fungal growth inhibition by double dilution method; settings: Candidozyma auris; procedure, shortened: as §1
[Candida] auris [12] = Antifungal activity against Candida auris AR Bank # 0390 assessed as fungal growth inhibition by double dilution method; settings: Candidozyma auris; procedure, shortened: as §1
Cryptococcus neoformans = experiment: Antifungal activity against Cryptococcus neoformans ATCC MYA-895 assessed as fungal growth inhibition by double dilution method; procedure, shortened: as §1
Aspergillus terreus = experiment: Antifungal activity against Aspergillus terreus ATCC MYA-3633 assessed as fungal growth inhibition by double dilution method
Aspergillus fumigatus [13] = experiment: Antifungal activity against Aspergillus fumigatus NRRL 163 assessed as fungal growth inhibition by double dilution method
Aspergillus flavus = experiment: Antifungal activity against Aspergillus flavus ATCC MYA-3631 assessed as fungal growth inhibition by double dilution method
Aspergillus nidulans = experiment: Antifungal activity against Aspergillus nidulans ATCC 38163 assessed as fungal growth inhibition by double dilution method
Aspergillus fumigatus [14] = experiment: Antifungal activity against Aspergillus fumigatus NRRL 5109 assessed as fungal growth inhibition by double dilution method
Aspergillus fumigatus [15] = experiment: Antifungal activity against Aspergillus fumigatus NRRL 6113 assessed as fungal growth inhibition by double dilution method
[Candida] auris [16] = Antifungal activity against Candida auris AR Bank # 381 assessed as fungal growth inhibition by double dilution method; settings: Candidozyma auris; procedure, shortened: as §1
[Candida] auris [17] = Antifungal activity against Candida auris AR Bank # 382 assessed as fungal growth inhibition by double dilution method; settings: Candidozyma auris; procedure, shortened: as §1
[Candida] auris [18] = Antifungal activity against Candida auris AR Bank # 383 assessed as fungal growth inhibition by double dilution method; settings: Candidozyma auris; procedure, shortened: as §1
[Candida] auris [19] = Antifungal activity against Candida auris AR Bank # 384 assessed as fungal growth inhibition by double dilution method; settings: Candidozyma auris; procedure, shortened: as §1
[Candida] auris [20] = Antifungal activity against Candida auris AR Bank # 385 assessed as fungal growth inhibition by double dilution method; settings: Candidozyma auris; procedure, shortened: as §1
[Candida] auris [21] = Antifungal activity against Candida auris AR Bank # 386 assessed as fungal growth inhibition by double dilution method; settings: Candidozyma auris; procedure, shortened: as §1
[Candida] auris [22] = Antifungal activity against Candida auris AR Bank # 387 assessed as fungal growth inhibition by double dilution method; settings: Candidozyma auris; procedure, shortened: as §1
[Candida] auris [23] = Antifungal activity against Candida auris AR Bank # 388 assessed as fungal growth inhibition by double dilution method; settings: Candidozyma auris; procedure, shortened: as §1
[Candida] auris [24] = Antifungal activity against Candida auris AR Bank # 389 assessed as fungal growth inhibition by double dilution method; settings: Candidozyma auris; procedure, shortened: as §1
[Candida] auris [25] = Antifungal activity against Candida auris AR Bank # 390 assessed as fungal growth inhibition by double dilution method; settings: Candidozyma auris; procedure, shortened: as §1
Candida duobushaemulonii [26] = experiment: Antifungal activity against Candida duobushaemulonii AR Bank # 391 assessed as fungal growth inhibition by double dilution method; settings: Candidozyma duobushaemuli; procedure, shortened: as §1
Candida duobushaemulonii [27] = experiment: Antifungal activity against Candida duobushaemulonii AR Bank # 392 assessed as fungal growth inhibition by double dilution method; settings: Candidozyma duobushaemuli; procedure, shortened: as §1
[Candida] haemuloni [28] = Antifungal activity against Candida haemulonii AR Bank # 393 assessed as fungal growth inhibition by double dilution method; settings: Candidozyma haemuli; procedure, shortened: as §1
Candida duobushaemulonii [29] = experiment: Antifungal activity against Candida duobushaemulonii AR Bank # 394 assessed as fungal growth inhibition by double dilution method; settings: Candidozyma duobushaemuli; procedure, shortened: as §1
[Candida] haemuloni [30] = Antifungal activity against Candida haemulonii AR Bank # 395 assessed as fungal growth inhibition by double dilution method; settings: Candidozyma haemuli; procedure, shortened: as §1
Kodamaea ohmeri = experiment: Antifungal activity against Kodamaea ohmeri AR Bank # 396 assessed as fungal growth inhibition by double dilution method; procedure, shortened: as §1
Pichia kudriavzevii [31] = experiment: Antifungal activity against Pichia kudriavzevii AR Bank # 397 assessed as fungal growth inhibition by double dilution method; procedure, shortened: as §1
Clavispora lusitaniae = experiment: Antifungal activity against Clavispora lusitaniae AR Bank # 398 assessed as fungal growth inhibition by double dilution method; procedure, shortened: as §1
Saccharomyces cerevisiae [32] = experiment: Antifungal activity against Saccharomyces cerevisiae AR Bank # 399 assessed as fungal growth inhibition by double dilution method; procedure, shortened: as §1
Saccharomyces cerevisiae [33] = experiment: Antifungal activity against Saccharomyces cerevisiae AR Bank # 400 assessed as fungal growth inhibition by double dilution method; procedure, shortened: as §1

Row | SMILES | MIC (Candida albicans [1]) | MIC (Candida albicans [2]) | MIC (Candida albicans [3]) | MIC (Candida albicans [4]) | MIC (Candida albicans [5]) | MIC (Candida albicans [6]) | MIC (Candida albicans [7]) | MIC (Nakaseomyces glabratus [8]) | MIC (Pichia kudriavzevii [9]) | MIC (Nakaseomyces glabratus [10]) | MIC ([Candida] auris [11]) | MIC ([Candida] auris [12]) | MIC (Cryptococcus neoformans) | MIC (Aspergillus terreus) | MIC (Aspergillus fumigatus [13]) | MIC (Aspergillus flavus) | MIC (Aspergillus nidulans) | MIC (Aspergillus fumigatus [14]) | MIC (Aspergillus fumigatus [15]) | also measured
1 | COc1ccc(NNC(=O)c2ccc(F)cc2F)cc1 | 0.98 µg/mL (≈ 3.52 µM) | 1.95 µg/mL (≈ 7.01 µM) | 1.95 µg/mL (≈ 7.01 µM) | 1.95 µg/mL (≈ 7.01 µM) | 1.95 µg/mL (≈ 7.01 µM) | 1.95 µg/mL (≈ 7.01 µM) | 1.95 µg/mL (≈ 7.01 µM) | 3.9 µg/mL (≈ 14 µM) | 0.98 µg/mL (≈ 3.52 µM) | 7.8 µg/mL (≈ 28 µM) | 1.95 µg/mL (≈ 7.01 µM) | 1.95 µg/mL (≈ 7.01 µM) | 0.98 µg/mL (≈ 3.52 µM) | 31.3 µg/mL (≈ 112 µM) | > 31.3 µg/mL | > 31.3 µg/mL | 1.95 µg/mL (≈ 7.01 µM) | > 31.3 µg/mL | > 31.3 µg/mL | –
2 | O=C(NNc1ccc(Cl)cc1)c1cnccn1 | – | – | – | – | – | – | – | – | – | – | – | – | – | – | – | – | – | – | – | MIC ([Candida] auris [16]): 7.8 µg/mL (≈ 31.4 µM); MIC ([Candida] auris [17]): 15.6 µg/mL (≈ 62.7 µM); MIC ([Candida] auris [18]): 3.9 µg/mL (≈ 15.7 µM); MIC ([Candida] auris [19]): 1.95 µg/mL (≈ 7.84 µM); MIC ([Candida] auris [20]): 31.3 µg/mL (≈ 126 µM); MIC ([Candida] auris [21]): 7.8 µg/mL (≈ 31.4 µM); MIC ([Candida] auris [22]): 15.6 µg/mL (≈ 62.7 µM); MIC ([Candida] auris [23]): 7.8 µg/mL (≈ 31.4 µM); MIC ([Candida] auris [24]): 7.8 µg/mL (≈ 31.4 µM); MIC ([Candida] auris [25]): 3.9 µg/mL (≈ 15.7 µM); MIC (Candida duobushaemulonii [26]): 1.95 µg/mL (≈ 7.84 µM); MIC (Candida duobushaemulonii [27]): 1.95 µg/mL (≈ 7.84 µM); MIC ([Candida] haemuloni [28]): 1.95 µg/mL (≈ 7.84 µM); MIC (Candida duobushaemulonii [29]): 1.95 µg/mL (≈ 7.84 µM); MIC ([Candida] haemuloni [30]): 3.9 µg/mL (≈ 15.7 µM); MIC (Kodamaea ohmeri): 1.95 µg/mL (≈ 7.84 µM); MIC (Pichia kudriavzevii [31]): 3.9 µg/mL (≈ 15.7 µM); MIC (Clavispora lusitaniae): 3.9 µg/mL (≈ 15.7 µM); MIC (Saccharomyces cerevisiae [32]): 3.9 µg/mL (≈ 15.7 µM); MIC (Saccharomyces cerevisiae [33]): 3.9 µg/mL (≈ 15.7 µM)
3 | COc1ccc(NNC(=O)c2ncc(F)cc2F)cc1 | 1.95 µg/mL (≈ 6.98 µM) | 1.95 µg/mL (≈ 6.98 µM) | 1.95 µg/mL (≈ 6.98 µM) | 1.95 µg/mL (≈ 6.98 µM) | 1.95 µg/mL (≈ 6.98 µM) | 0.98 µg/mL (≈ 3.51 µM) | 0.98 µg/mL (≈ 3.51 µM) | 7.8 µg/mL (≈ 27.9 µM) | 0.98 µg/mL (≈ 3.51 µM) | 7.8 µg/mL (≈ 27.9 µM) | 3.9 µg/mL (≈ 14 µM) | 0.98 µg/mL (≈ 3.51 µM) | 1.95 µg/mL (≈ 6.98 µM) | 31.3 µg/mL (≈ 112 µM) | 31.3 µg/mL (≈ 112 µM) | > 31.3 µg/mL | 1.95 µg/mL (≈ 6.98 µM) | 31.3 µg/mL (≈ 112 µM) | 31.3 µg/mL (≈ 112 µM) | –
4 | COc1cccc(NNC(=O)c2ccc(Br)cn2)c1 | 0.98 µg/mL (≈ 3.04 µM) | 3.9 µg/mL (≈ 12.1 µM) | 0.98 µg/mL (≈ 3.04 µM) | 1.95 µg/mL (≈ 6.05 µM) | 3.9 µg/mL (≈ 12.1 µM) | 0.98 µg/mL (≈ 3.04 µM) | 3.9 µg/mL (≈ 12.1 µM) | 3.9 µg/mL (≈ 12.1 µM) | 0.24 µg/mL (≈ 0.745 µM) | 1.95 µg/mL (≈ 6.05 µM) | 0.98 µg/mL (≈ 3.04 µM) | 1.95 µg/mL (≈ 6.05 µM) | 0.49 µg/mL (≈ 1.52 µM) | 1.95 µg/mL (≈ 6.05 µM) | > 31.3 µg/mL | > 31.3 µg/mL | 3.9 µg/mL (≈ 12.1 µM) | 15.6 µg/mL (≈ 48.4 µM) | > 31.3 µg/mL | –
5 | COc1ccc(NNC(=O)c2cccc(F)n2)cc1 | 0.24 µg/mL (≈ 0.919 µM) | 1.95 µg/mL (≈ 7.46 µM) | 0.98 µg/mL (≈ 3.75 µM) | 1.95 µg/mL (≈ 7.46 µM) | 0.98 µg/mL (≈ 3.75 µM) | 0.98 µg/mL (≈ 3.75 µM) | 0.98 µg/mL (≈ 3.75 µM) | 0.98 µg/mL (≈ 3.75 µM) | 0.49 µg/mL (≈ 1.88 µM) | 7.8 µg/mL (≈ 29.9 µM) | 1.95 µg/mL (≈ 7.46 µM) | 1.95 µg/mL (≈ 7.46 µM) | 0.24 µg/mL (≈ 0.919 µM) | 15.6 µg/mL (≈ 59.7 µM) | > 31.3 µg/mL | > 31.3 µg/mL | 1.95 µg/mL (≈ 7.46 µM) | > 31.3 µg/mL | 15.6 µg/mL (≈ 59.7 µM) | –

From ChEMBL document CHEMBL5329156, “Discovery and development of novel substituted monohydrazides as potent antifungal agents” (RSC Med Chem, 2023)
